T cruzi growth-1: blocks T. cruzi growth in NIH3T3 culture; 77,000 tested, 5.9% active; T. cruzi beta-gal in NIH3T3, GalScreen luminescence, 90 h; inhibition, % at 8.34 µM;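 active means mean inhibition above about 93%, with at least 55% of replicates each passing it, limit read from the data, passing the limit was not always enough; inconclusive means only one of those two conditions holds; inactive means neither condition holds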
KDM4C inh: KDM4C (human) demethylase inhibition; Q9H3R0; GST-KDM4C 2-372, H3K9me3 peptide, LANCE TR-FRET; inhibition, % at 12.5 µM; 96,000 tested, 0.15% active; AID 720574;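 active means mean replicate inhibition above about 25%, with at least 55% of replicates also reaching it, limit read from the data, passing the limit was not always enough; inconclusive means only one of those two conditions met; inactive means neither condition met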
Target sequence (Q9H3R0 2-372 limits assumed): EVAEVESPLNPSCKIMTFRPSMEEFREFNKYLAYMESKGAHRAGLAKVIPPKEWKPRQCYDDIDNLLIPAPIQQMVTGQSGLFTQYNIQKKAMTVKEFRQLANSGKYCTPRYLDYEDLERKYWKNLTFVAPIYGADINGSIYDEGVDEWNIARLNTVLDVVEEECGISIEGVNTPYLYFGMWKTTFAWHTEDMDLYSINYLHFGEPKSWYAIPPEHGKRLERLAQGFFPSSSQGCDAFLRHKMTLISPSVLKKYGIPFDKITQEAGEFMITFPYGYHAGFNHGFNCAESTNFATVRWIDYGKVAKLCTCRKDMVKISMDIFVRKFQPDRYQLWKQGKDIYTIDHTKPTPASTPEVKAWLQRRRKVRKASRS
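System: N-terminal GST-fused human GASC-1 (KDM4C) fragment, residues 2-372; amount: enzyme final amount 10 nM; incubation: reaction 30 min RT, detection step 1 h RT; medium: HEPES buffer, pH 7.5, plus ascorbate; technique: LANCE TR-FRET, Eu antibody, ULight-streptavidin, EDTA, ex 340 nm, em 618/671 nm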
IDH1 mut inh: IDH1 R132H (human) inhibition; IDH1 R132H reductase, diaphorase/resazurin fluorescence, 60 min; O75874; 70,000 tested, 0.18% active; AID 624101; inhibition, % at 10 µM; in the data active means inhibition above about 34%; inconclusive means no clear call, values can overlap the other calls; inactive means below about 11%
Target sequence (O75874 whole entry R132H): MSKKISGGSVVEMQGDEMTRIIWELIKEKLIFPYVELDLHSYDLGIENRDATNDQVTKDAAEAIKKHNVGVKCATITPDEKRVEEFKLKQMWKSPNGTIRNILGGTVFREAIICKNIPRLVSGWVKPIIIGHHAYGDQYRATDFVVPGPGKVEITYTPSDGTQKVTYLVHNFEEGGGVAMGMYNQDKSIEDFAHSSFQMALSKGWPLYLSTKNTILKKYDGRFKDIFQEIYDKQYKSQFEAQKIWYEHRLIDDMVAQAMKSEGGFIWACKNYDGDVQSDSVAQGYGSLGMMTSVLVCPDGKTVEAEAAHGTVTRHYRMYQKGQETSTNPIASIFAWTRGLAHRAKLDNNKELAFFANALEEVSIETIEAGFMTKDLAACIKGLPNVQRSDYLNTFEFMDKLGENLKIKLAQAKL
T cruzi growth-2: blocks T. cruzi growth in NIH3T3 host cells; shares compounds with T cruzi growth-1; inhibition, % at 8.35 µM; 5,600 tested, 72% active; T. cruzi beta-gal in NIH3T3, GalScreen luminescence, 90 h;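 active means mean replicate inhibition above about 95% and at least 55% of replicates individually reaching it, limit read from the data; inconclusive means only one of the two criteria is met; inactive means neither criterion is met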
T cruzi growth-3: Trypanosoma cruzi proliferation inhibition. inhibition, % at 2.09 µM. 5,600 tested, 21% active. T. cruzi beta-gal in NIH3T3, GalScreen luminescence, 90 h. shares compounds with T cruzi growth-1. AID 651740;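 active means mean inhibition above about 95%, with at least 55% of replicates also reaching it, limit read from the data; inconclusive means meets just one of the two conditions; inactive means meets neither condition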
NIH3T3 tox: NIH/3T3 (mouse) viability loss; 5,600 tested, 14% active; NIH/3T3 viability, CellTiter-Glo ATP luminescence, 90 h; shares compounds with T cruzi growth-1; cytotoxicity (signal decrease), % at 8.35 µM;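 active means mean signal decrease across replicates above about 35% based on untreated-well scatter, with enough replicates individually passing, limit read from the data; inconclusive means no rule stated though some were filed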
3T3 cytotox 2: NIH/3T3 (mouse) viability loss; NIH/3T3 viability, CellTiter-Glo ATP luminescence, 90 h; inhibition, % at 24.9 µM; 5,600 tested, 56% active; shares compounds with T cruzi growth-1; AID 651744;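 active means mean loss of cell viability signal at or above a set limit, and enough replicates individually reaching it; inconclusive means meets only the mean limit or only the replicate share; inactive means meets neither condition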
Of the large screens only hits and unclear results are named; the others gave an inactive call (follow-up assays come after a bar, where shown); ! = repeats disagree. This is one part of a sample in which hits are shown more often than they occur.

Cc1ccc(S(=O)(=O)c2nc(SCC(=O)c3ccc(Cl)cc3)sc2Cl)cc1	none (no result: T cruzi growth-1, KDM4C inh)
N#Cc1ccc(/C=N/NC(=O)CCCCCCC(=O)NO)cc1	none (no result: T cruzi growth-1, KDM4C inh)
COc1cccc(-c2ccc3c(c2)O[C@H](CN(C)C(=O)C2CCC2)[C@H](C)CN([C@H](C)CO)S3(=O)=O)c1	none
C[C@@H]1CN([C@@H](C)CO)C(=O)c2cc(N(C)C)ccc2O[C@@H](C)CCCCO[C@@H]1CN(C)S(=O)(=O)c1cccs1	T cruzi growth-1 106! | T cruzi growth-2 inactive | T cruzi growth-3 inactive | NIH3T3 tox inactive | 3T3 cytotox 2 inactive
COc1cccc(-c2ccc3c(c2)O[C@@H](CN(C)C(=O)C2CCC2)[C@@H](C)CN([C@@H](C)CO)S3(=O)=O)c1	none (no result: IDH1 mut inh)
O=C(C[C@@H]1C[C@@H]2c3cc(NC(=O)Nc4ccc(C(F)(F)F)cc4)ccc3O[C@@H]2[C@H](CO)O1)NCc1cc(F)ccc1F	none
Cc1oc(-c2ccc(Cl)cc2)cc1COC(=O)Nc1ccccc1	none (no result: T cruzi growth-1, KDM4C inh)
Cn1c(=O)c2c(nc(NCC(O)c3ccccc3)n2Cc2ccc(F)cc2)n(C)c1=O (stereo not given)	none (no result: T cruzi growth-1, KDM4C inh)
C[C@@]12C[C@@H](c3ccoc3)OC(=O)[C@H]1CC[C@@]1(C)C(C(=O)O)=CCC[C@@H]21	none (no result: T cruzi growth-1, KDM4C inh)
CN1c2ccc(-c3ccccc3)cc2[C@@H]2[C@@H](CCN2C(=O)Cc2ccccn2)[C@@H]1CO	T cruzi growth-1 99 (no result: IDH1 mut inh) | T cruzi growth-2 105 | T cruzi growth-3 inactive | NIH3T3 tox inactive | 3T3 cytotox 2 inactive
COc1ccc(S(=O)(=O)Nc2ccc3c(c2)C(=O)N([C@H](C)CO)C[C@H](C)[C@@H](CN(C)C(=O)Nc2ccc(C(F)(F)F)cc2)OCCCC[C@H](C)O3)cc1	T cruzi growth-1 101.3 (no result: KDM4C inh, IDH1 mut inh) | T cruzi growth-2 108.9 | T cruzi growth-3 115.6 | NIH3T3 tox inactive | 3T3 cytotox 2 inactive
COc1ccc(-c2ccc3c(c2)[C@@H]2[C@@H](CCN2C(=O)Cc2ccccn2)[C@@H](CO)N3C)cc1	T cruzi growth-1 inconclusive (no result: IDH1 mut inh) | T cruzi growth-2 107 | T cruzi growth-3 inactive | NIH3T3 tox inactive | 3T3 cytotox 2 inactive
CC(=O)Nc1ccccc1NC(=O)CN(C)S(=O)(=O)c1ccc(Cl)cc1	none (no result: T cruzi growth-1, KDM4C inh)
COc1ccc(C(=O)NCC(=O)Nc2ccccc2C(F)(F)F)cc1OC	none (no result: T cruzi growth-1, KDM4C inh)
C[C@@H]1CCCCO[C@@H](CN(C)S(=O)(=O)c2cccs2)[C@@H](C)CN([C@H](C)CO)C(=O)c2cc(NS(=O)(=O)c3ccc(F)cc3)ccc2O1	none (no result: IDH1 mut inh)
COc1cccc(S(=O)(=O)N2CCCCN3[C@H](CO)[C@@H](c4ccc(C#CC5CC5)cc4)[C@H]3C2)c1	T cruzi growth-1 104 (no result: IDH1 mut inh) | T cruzi growth-2 98 | T cruzi growth-3 inactive | NIH3T3 tox 45 | 3T3 cytotox 2 105
CCCC#Cc1ccc([C@H]2[C@@H](CO)N3CCCCN(CC4CCOCC4)C[C@H]23)cc1	T cruzi growth-1 124 (no result: IDH1 mut inh) | T cruzi growth-2 inactive | T cruzi growth-3 inactive | NIH3T3 tox inactive | 3T3 cytotox 2 101
C[C@@H]1CC[C@]2(C(=O)OC3OC(CO)C(OC4OC(CO)C(O)C(O)C4O)C(O)C3O)CC[C@]3(C)C(=CCC4[C@@]5(C)CC[C@H](O)[C@](C)(C(=O)O)C5CC[C@]43C)C2[C@]1(C)O (stereo not given in full)	none (no result: T cruzi growth-1, KDM4C inh)
COc1ccc(CNCCCN2CCOCC2)cc1OC	none (no result: T cruzi growth-1, KDM4C inh)
Cc1ccc(S(=O)(=O)N(C)C[C@@H]2OCCCC[C@H](C)Oc3ccc(NC(=O)Nc4ccc5c(c4)OCO5)cc3C(=O)N([C@H](C)CO)C[C@@H]2C)cc1	T cruzi growth-1 119 | T cruzi growth-2 111 | T cruzi growth-3 105 | NIH3T3 tox inactive | 3T3 cytotox 2 inactive
COc1ccc(S(=O)(=O)Nc2cccc3c2O[C@@H](CN(C)Cc2ccc(Cl)c(Cl)c2)[C@H](C)CN([C@@H](C)CO)C3=O)cc1	T cruzi growth-1 102.0 | T cruzi growth-2 110.5 | T cruzi growth-3 inactive | NIH3T3 tox inactive | 3T3 cytotox 2 inactive
C[C@@H]1CN([C@@H](C)CO)C(=O)Cc2cc(NS(=O)(=O)c3ccc(F)cc3)ccc2O[C@H]1CN(C)Cc1ccccc1	T cruzi growth-1 114.0 | T cruzi growth-2 111.5 | T cruzi growth-3 inactive | NIH3T3 tox inactive | 3T3 cytotox 2 inconclusive
COCC(=O)N(C)C[C@H]1Oc2ncc(C#CCC3CCCC3)cc2C(=O)N([C@@H](C)CO)C[C@@H]1C	none
Cc1nc(C)c(C(=O)C2C(=O)C(=O)N(CCCN3CCOCC3)C2c2ccccc2)s1 (stereo not given)	none (no result: T cruzi growth-1, KDM4C inh)
C[C@@H]1CCCCO[C@@H](CN(C)C(=O)Nc2ccc(F)cc2)[C@@H](C)CN([C@H](C)CO)C(=O)c2cc(NC(=O)Cc3ccccc3)ccc2O1	none
CC(C)NC(=O)N1[C@@H](C#N)[C@@H](c2ccc(C#CC3CCCCC3)cc2)[C@@H]1CO	none (no result: IDH1 mut inh)
CCC(Sc1nc(N)cc(=O)[nH]1)C(=O)Nc1ccc2ccccc2c1 (stereo not given)	none (no result: T cruzi growth-1, KDM4C inh)
Cc1cccc(S(=O)(=O)N2CCCCN3[C@H](CO)[C@H](c4ccc(C#CC5CC5)cc4)[C@@H]3C2)c1	none (no result: IDH1 mut inh)
C[C@H](CO)N1C[C@H](C)[C@H](CN(C)C(=O)NC2CCCCC2)Oc2ncc(C#Cc3ccccc3)cc2C1=O	T cruzi growth-1 98 (no result: KDM4C inh) | T cruzi growth-2 106 | T cruzi growth-3 inactive | NIH3T3 tox 41 | 3T3 cytotox 2 58
C[C@@H]1CN([C@H](C)CO)S(=O)(=O)c2ccc(C#CCN(C)C)cc2O[C@@H]1CN(C)S(=O)(=O)c1cccc(F)c1	none (no result: T cruzi growth-1)
C[C@H](CO)N1C[C@H](C)[C@H](CN(C)C(=O)Cc2ccccc2)Oc2cc(C#Cc3ccccc3F)ccc2S1(=O)=O	T cruzi growth-1 127 | T cruzi growth-2 95 | T cruzi growth-3 inactive | NIH3T3 tox inactive | 3T3 cytotox 2 inconclusive
Cc1ccc(S(=O)(=O)Nc2ccc3c(c2)C(=O)N([C@@H](C)CO)C[C@@H](C)[C@H](CN(C)S(=O)(=O)c2ccc(Cl)cc2)OCCCC[C@@H](C)O3)cc1	T cruzi growth-1 120 (no result: IDH1 mut inh) | T cruzi growth-2 101 | T cruzi growth-3 100 | NIH3T3 tox inactive | 3T3 cytotox 2 inactive
COC(=O)c1ccc(NC(=O)CN(C)S(=O)(=O)c2ccccc2)cc1	none (no result: T cruzi growth-1, KDM4C inh)
O=C(CCCCCCC(=O)Nc1ccccc1O)N/N=C/c1ccc(O)c(F)c1	none (no result: T cruzi growth-1, KDM4C inh)
C[C@@H]1CCCCO[C@H](CN(C)S(=O)(=O)c2ccc(Cl)cc2)[C@@H](C)CN([C@@H](C)CO)C(=O)c2cc(NC(=O)Nc3ccc(C(F)(F)F)cc3)ccc2O1	T cruzi growth-1 inconclusive (no result: IDH1 mut inh) | T cruzi growth-2 106 | T cruzi growth-3 110 | NIH3T3 tox inactive | 3T3 cytotox 2 34

Assay outcomes: PubChem BioAssay, Broad Institute
